According to ChEMBL document CHEMBL1153787, “Unsaturated dideoxy fluoro-ketopyranosyl nucleosides as new cytostatic agents: a convenient synthesis of 2,6-dideoxy-3-fluoro-4-keto-beta-D-glucopyranosyl analogues of uracil, 5-fluorouracil, thymine, N4-benzoyl cytosine and N6-benzoyl adenine” (Eur J Med Chem, 2009):

Key:
L1210 [1] = experiment: Cytotoxicity against mouse L1210 cells; assay type: functional, cell-based
Method in brief: (§1)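 Proliferation of suspension tumour cells (murine L1210 and FM3A, human Molt4/C8 and CEM) was measured. IC50 is the compound concentration that inhibits cell proliferation by 50%.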

FM3A = experiment: Cytotoxicity against mouse FM3A cells; assay type: functional, cell-based; method in brief: as §1
[2] = Cytotoxicity against human Molt4/C8 cells; assay type: functional, cell-based; details: MOLT-4; method in brief: as §1
CCRF-CEM [3] = experiment: Cytotoxicity against human CEM cells; assay type: functional, cell-based; method in brief: as §1
[4] = Cytotoxicity against MDCK cells assessed as reduction of cell viability by MTS dye staining; assay type: cell-based, Canis lupus familiaris; details: dog
Method in brief: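 MDCK cell viability read by colorimetric formazan-based MTS dye staining. CC50 is the compound concentration that reduces cell viability by 50%.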

[5] = Cytotoxicity against human HEL cells assessed as induction of microscopically visible alteration in cell morphology; assay type: cell-based; details: read-out: MIC
Method in brief: (§2)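 HEL, Vero and HeLa cell cultures were examined under the microscope for changes in cell morphology. MIC is the compound concentration that causes a microscopically visible alteration of cell morphology.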

[6] = Cytotoxicity against african green monkey Vero cells assessed as induction of microscopically visible alteration in cell morphology; assay type: cell-based; details: chlorocebus sabaeus, read-out: MIC; method in brief: as §2
HeLa = experiment: Cytotoxicity against human HeLa cells assessed as induction of microscopically visible alteration in cell morphology; assay type: functional; details: read-out: MIC; method in brief: as §2
L1210 [7] = experiment: Cytotoxicity against mouse L1210 cells assessed as inhibition of [3H]dThd incorporation into macromolecules; assay type: functional
Method in brief: (§3)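 L1210 and CEM cells were given radiolabelled [3H]dThd (DNA), [3H]Urd (RNA) or [3H]Leu (protein). Label incorporated into methanol-insoluble material was measured. IC50 is the concentration that inhibits precursor incorporation by 50%.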

CCRF-CEM [8] = experiment: Cytotoxicity against human CEM cells assessed as inhibition of [3H]dThd incorporation into macromolecules; assay type: functional; method in brief: as §3
L1210 [9] = experiment: Cytotoxicity against mouse L1210 cells assessed as inhibition of [3H]Urd incorporation into macromolecules; assay type: functional; method in brief: as §3
CCRF-CEM [10] = experiment: Cytotoxicity against human CEM cells assessed as inhibition of [3H]Urd incorporation into macromolecules; assay type: functional; method in brief: as §3
L1210 [11] = experiment: Cytotoxicity against mouse L1210 cells assessed as inhibition of [3H]Leu incorporation into macromolecules; assay type: functional; method in brief: as §3
CCRF-CEM [12] = experiment: Cytotoxicity against human CEM cells assessed as inhibition of [3H]Leu incorporation into macromolecules; assay type: functional; method in brief: as §3

Structure (SMILES) | IC50 (L1210 [1]) | IC50 (FM3A) | IC50 [2] | IC50 (CCRF-CEM [3]) | CC50 [4] | MCC [5] | MCC [6] | minimum cytotoxic concentration (MCC) (HeLa) | IC50 (L1210 [7]) | IC50 (CCRF-CEM [8]) | IC50 (L1210 [9]) | IC50 (CCRF-CEM [10]) | IC50 (L1210 [11]) | IC50 (CCRF-CEM [12])
C[C@H]1O[C@@H](n2ccc(NC(=O)c3ccccc3)nc2=O)C=C(F)C1=O | 1.4 µM | 11.9 µM | 1.6 µM | 1.7 µM | 8.2 µM | 20 µM | 20 µM | 20 µM | 12 µM | 11 µM | 10 µM | 12 µM | 12 µM | 7.9 µM
C[C@H]1O[C@@H](n2cnc3c(NC(=O)c4ccccc4)ncnc32)C=C(F)C1=O | 2.4 µM | 6 µM | 5 µM | 4.3 µM | 12 µM | 20 µM | 20 µM | 20 µM | – | – | – | – | – | –
Cc1cn([C@H]2C=C(F)C(=O)[C@@H](C)O2)c(=O)[nH]c1=O | 2.8 µM | 10 µM | 2.5 µM | 2.6 µM | 0.7 µM | 20 µM | 20 µM | 20 µM | – | – | – | – | – | –
C[C@H]1O[C@@H](n2cc(F)c(=O)[nH]c2=O)C=C(F)C1=O | 0.82 µM | 0.49 µM | 3.3 µM | 3.7 µM | 0.6 µM | 20 µM | 20 µM | 20 µM | – | – | – | – | – | –
C[C@H]1O[C@@H](n2ccc(=O)[nH]c2=O)C=C(F)C1=O | 2.9 µM | 16 µM | 2.5 µM | 2.2 µM | 0.6 µM | 20 µM | 20 µM | 20 µM | – | – | – | – | – | –
